Test results published in ChEMBL document CHEMBL1123528, “Syntheses and in vitro evaluation of 4-(2-aminoethyl)-2(3H)-indolones and related compounds as peripheral prejunctional dopamine receptor agonists” (J Med Chem, 1986).

Species: Oryctolagus cuniculus
Test: Ability to stimulate peripheral prejunctional dopaminergic receptors by 50% inhibition of vasoconstrictor response to field stimulation in isolated perfused rabbit ear artery
Assay type: functional
How it was run: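 Isolated rabbit ear artery, perfused, constricted by electrical field (nerve) stimulation. The test drug was given in increasing concentrations, each left in contact with the tissue for 4 min, and the concentration was raised right after the response to nerve stimulation. For dopaminergic blockade, (S)-sulpiride superfusion began after the initial concentration-effect curve was obtained.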

Compound	EC50 [nM]
CCCN(CCC)CCc1ccc(O)c(NC=O)c1	750
CCCN(CCC)CCc1ccc(O)cc1	80
NCCc1ccc(O)c2c1CC(=O)N2	116
CCCN(CCC)CCc1ccc(O)c2c1C(C)(C)C(=O)N2	> 3000
CCCN(CCC)CCc1ccc(O)c2c1C(C)(O)C(=O)N2 (configuration not stated)	218
CCCN(CCC)CCc1ccc(O)c(NC(C)=O)c1	> 10000
CCCN(CCC)CCc1cccc(O)c1	700
NCCc1ccc(O)c(O)c1 [DOPAMINE]	73
CCCN(CCC)CCc1cccc2c1CC(=O)N2 [ROPINIROLE]	100

Results, then the compound that gave them:

EC50 [nM]	Compound
> 3000	CCCN(CCC)CCc1ccc(OC)c2c1CC(=O)N2
28	CCCN(CCc1ccc(O)cc1)CCc1cccc2c1CC(=O)N2
> 3000	NCCc1ccc2c(c1)CC(=O)N2
> 3000	CCCN(CCC)CCc1ccc(O)c2c1CC(=O)N2C
> 3000	CCCN(CCC)CCc1ccc2c(c1)NC(=O)C2
18	CCCN(CCC)CCc1ccc(O)c2c1C(C)C(=O)N2 (configuration not stated)
53	O=C1Cc2c(CCNCCc3ccc(O)cc3)ccc(O)c2N1
3000	CCCN(CCC)CCc1ccc2c(c1)CC(=O)N2
